Source: the M2OR odorant receptor database
Residue numbers refer to the chain shown, from its start.

Key:
Conditions in all cases: stereoisomer not certain
[1] = system: T1, O5AP2 A105T
T1 sequence (whole entry): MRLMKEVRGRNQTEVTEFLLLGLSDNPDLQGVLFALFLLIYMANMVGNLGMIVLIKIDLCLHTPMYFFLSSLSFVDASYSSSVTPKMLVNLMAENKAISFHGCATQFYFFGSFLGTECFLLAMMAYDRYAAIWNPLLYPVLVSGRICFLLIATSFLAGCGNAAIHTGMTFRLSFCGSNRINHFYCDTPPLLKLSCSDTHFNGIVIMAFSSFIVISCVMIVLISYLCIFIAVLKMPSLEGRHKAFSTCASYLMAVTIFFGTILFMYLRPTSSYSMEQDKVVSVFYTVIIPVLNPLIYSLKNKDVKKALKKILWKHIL
Method in brief: (§1)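 Values were gathered from published papers (main text and supplementary material), with extra details requested from the original authors when needed, and checked for typos and inconsistencies. Each receptor–molecule pair is called responsive (active) if the original authors judged the measured signal statistically different from baseline, and non-responsive (inactive) otherwise. Assay methods varied by source, often transient mammalian cell-line luciferase assays. Recorded details include cell line, G-protein, co-transfected protein and tags.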

[2] = system: T2, O5AU1
T2 sequence (whole entry): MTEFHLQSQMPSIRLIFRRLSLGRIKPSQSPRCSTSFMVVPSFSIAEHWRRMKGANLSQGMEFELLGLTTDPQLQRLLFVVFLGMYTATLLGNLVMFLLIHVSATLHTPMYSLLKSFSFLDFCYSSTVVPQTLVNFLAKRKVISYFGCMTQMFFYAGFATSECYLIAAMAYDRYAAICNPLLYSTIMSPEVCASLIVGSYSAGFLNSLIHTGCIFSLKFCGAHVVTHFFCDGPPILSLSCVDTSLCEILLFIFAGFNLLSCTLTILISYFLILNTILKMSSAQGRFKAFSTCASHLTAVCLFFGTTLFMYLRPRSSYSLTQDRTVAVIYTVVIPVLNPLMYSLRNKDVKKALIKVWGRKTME
Method in brief: as §1

[3] = system: T3, O5H14
T3 sequence (whole entry): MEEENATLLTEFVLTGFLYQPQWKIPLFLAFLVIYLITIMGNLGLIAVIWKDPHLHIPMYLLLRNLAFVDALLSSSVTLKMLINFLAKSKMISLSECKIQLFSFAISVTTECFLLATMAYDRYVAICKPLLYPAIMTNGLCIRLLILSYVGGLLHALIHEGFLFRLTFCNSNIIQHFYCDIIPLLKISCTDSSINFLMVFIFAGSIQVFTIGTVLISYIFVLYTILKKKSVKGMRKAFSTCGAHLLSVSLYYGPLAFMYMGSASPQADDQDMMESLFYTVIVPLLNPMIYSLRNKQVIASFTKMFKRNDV
Method in brief: as §1

[4] = system: T4, O5H15 V108I S148T T167S
T4 sequence (whole entry): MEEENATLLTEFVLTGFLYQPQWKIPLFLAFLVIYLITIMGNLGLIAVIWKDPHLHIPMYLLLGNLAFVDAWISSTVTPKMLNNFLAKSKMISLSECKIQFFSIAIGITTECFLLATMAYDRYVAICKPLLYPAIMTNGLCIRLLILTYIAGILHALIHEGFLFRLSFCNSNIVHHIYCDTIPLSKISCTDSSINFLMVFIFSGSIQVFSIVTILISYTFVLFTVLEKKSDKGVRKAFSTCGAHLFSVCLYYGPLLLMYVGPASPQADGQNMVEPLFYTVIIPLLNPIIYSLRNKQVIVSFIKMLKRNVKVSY
Method in brief: as §1

[5] = system: T5, O6C65 T222A
T5 sequence (whole entry): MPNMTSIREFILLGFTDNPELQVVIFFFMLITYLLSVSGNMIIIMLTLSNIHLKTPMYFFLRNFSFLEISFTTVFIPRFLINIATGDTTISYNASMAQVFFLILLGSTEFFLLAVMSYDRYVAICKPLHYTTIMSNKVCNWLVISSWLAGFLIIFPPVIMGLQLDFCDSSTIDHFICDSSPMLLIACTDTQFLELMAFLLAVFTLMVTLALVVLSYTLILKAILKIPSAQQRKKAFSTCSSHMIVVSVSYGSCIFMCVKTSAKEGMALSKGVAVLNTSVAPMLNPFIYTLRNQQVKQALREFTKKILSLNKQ
Method in brief: as §1

[6] = system: T6, O6C70 L181P
T6 sequence (whole entry): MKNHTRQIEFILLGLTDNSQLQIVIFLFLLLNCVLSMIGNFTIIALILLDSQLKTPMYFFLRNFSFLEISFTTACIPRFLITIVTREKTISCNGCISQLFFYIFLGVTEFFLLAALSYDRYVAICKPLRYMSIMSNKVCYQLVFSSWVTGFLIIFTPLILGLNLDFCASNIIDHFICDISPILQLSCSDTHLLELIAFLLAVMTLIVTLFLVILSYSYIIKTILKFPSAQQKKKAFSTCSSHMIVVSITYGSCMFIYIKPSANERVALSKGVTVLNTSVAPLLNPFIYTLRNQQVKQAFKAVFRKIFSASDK
Method in brief: as §1

[7] = system: T7, O7E24 S193F P242S
T7 sequence (whole entry): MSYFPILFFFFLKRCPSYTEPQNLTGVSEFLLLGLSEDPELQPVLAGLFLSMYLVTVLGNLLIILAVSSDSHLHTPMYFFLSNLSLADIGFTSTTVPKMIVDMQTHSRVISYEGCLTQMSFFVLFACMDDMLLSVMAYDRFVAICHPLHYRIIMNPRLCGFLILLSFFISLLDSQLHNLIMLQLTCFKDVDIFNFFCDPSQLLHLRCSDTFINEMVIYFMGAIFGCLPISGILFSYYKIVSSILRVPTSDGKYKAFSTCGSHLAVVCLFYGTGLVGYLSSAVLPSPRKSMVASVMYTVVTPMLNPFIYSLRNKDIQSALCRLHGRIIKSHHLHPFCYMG
Method in brief: as §1

[8] = system: T8, O7E24
T8 sequence (whole entry): T7 sequence (whole entry) with F193S
Method in brief: as §1

[9] = biological target: T9, OR10A2 (Homo sapiens) (UniProt Q9H208)
T9 sequence (whole entry): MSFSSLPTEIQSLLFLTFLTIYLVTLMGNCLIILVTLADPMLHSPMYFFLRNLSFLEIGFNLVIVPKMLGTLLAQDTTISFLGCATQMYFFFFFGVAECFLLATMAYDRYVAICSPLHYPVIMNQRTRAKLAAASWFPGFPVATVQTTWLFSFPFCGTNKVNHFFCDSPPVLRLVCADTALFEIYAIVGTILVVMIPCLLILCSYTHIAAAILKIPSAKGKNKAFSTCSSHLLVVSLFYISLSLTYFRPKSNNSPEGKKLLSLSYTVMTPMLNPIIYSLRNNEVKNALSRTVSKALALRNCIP
Method in brief: as §1

[10] = biological target: T10, OR10A3 (Homo sapiens) (UniProt P58181)
T10 sequence (whole entry): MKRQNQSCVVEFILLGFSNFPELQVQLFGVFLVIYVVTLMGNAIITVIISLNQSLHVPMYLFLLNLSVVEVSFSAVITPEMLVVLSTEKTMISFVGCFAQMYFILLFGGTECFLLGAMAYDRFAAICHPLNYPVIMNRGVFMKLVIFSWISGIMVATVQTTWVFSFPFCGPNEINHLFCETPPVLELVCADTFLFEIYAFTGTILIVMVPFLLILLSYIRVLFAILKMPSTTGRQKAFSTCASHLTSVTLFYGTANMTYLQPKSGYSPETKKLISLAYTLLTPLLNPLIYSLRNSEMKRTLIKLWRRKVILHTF
Method in brief: as §1

[11] = biological target: T11, OR10A4 (Homo sapiens) (UniProt Q9H209)
T11 sequence (whole entry): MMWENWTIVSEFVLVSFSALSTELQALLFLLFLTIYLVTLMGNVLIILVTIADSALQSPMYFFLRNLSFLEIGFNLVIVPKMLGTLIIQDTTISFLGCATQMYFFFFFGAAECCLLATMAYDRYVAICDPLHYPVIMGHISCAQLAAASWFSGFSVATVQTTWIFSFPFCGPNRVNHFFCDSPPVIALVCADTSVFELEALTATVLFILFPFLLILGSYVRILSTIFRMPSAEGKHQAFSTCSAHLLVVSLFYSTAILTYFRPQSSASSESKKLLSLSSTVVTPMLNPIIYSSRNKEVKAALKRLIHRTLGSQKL
Method in brief: as §1

[12] = biological target: T12, OR10A5 (Homo sapiens) (UniProt Q9H207)
T12 sequence (whole entry): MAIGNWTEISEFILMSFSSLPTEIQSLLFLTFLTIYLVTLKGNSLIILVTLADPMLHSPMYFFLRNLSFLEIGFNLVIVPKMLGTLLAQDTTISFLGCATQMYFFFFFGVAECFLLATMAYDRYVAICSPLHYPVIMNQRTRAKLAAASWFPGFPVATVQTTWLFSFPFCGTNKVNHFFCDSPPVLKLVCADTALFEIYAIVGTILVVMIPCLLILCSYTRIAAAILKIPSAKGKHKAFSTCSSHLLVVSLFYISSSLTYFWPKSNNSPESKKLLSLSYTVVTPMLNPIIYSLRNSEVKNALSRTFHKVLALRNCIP
Method in brief: as §1

[13] = biological target: T13, OR10A6 (Homo sapiens) (UniProt Q8NH74)
T13 sequence (whole entry): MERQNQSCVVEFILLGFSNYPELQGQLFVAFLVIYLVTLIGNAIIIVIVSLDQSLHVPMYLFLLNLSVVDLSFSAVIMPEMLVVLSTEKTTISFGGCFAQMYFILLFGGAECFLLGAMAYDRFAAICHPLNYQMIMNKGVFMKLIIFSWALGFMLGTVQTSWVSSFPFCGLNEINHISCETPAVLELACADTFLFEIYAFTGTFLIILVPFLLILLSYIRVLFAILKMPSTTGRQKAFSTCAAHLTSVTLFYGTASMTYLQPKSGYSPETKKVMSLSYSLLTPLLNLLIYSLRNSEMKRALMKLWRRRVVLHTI
Method in brief: as §1

[14] = biological target: T14, OR10A7 (Homo sapiens) (UniProt Q8NGE5)
T14 sequence (whole entry): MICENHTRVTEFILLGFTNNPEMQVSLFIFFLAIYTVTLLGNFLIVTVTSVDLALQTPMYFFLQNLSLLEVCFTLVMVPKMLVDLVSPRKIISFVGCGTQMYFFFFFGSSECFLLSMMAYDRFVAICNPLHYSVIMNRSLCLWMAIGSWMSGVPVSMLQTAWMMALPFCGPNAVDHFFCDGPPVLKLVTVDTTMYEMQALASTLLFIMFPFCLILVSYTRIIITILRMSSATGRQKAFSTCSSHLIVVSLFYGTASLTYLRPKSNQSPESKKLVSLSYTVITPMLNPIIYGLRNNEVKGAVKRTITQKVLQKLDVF
Method in brief: as §1

[15] = biological target: T15, OR10AD1 (Homo sapiens) (UniProt Q8NGE0)
T15 sequence (whole entry): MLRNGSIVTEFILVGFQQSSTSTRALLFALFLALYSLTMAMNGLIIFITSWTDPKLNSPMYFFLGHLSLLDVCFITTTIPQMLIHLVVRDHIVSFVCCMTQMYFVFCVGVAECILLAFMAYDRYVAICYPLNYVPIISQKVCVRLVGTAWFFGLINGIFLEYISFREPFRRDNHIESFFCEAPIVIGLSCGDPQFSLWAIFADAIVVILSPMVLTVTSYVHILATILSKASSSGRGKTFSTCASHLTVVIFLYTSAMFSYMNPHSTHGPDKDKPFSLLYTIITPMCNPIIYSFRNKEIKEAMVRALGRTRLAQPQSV
Method in brief: as §1

[16] = biological target: T16, OR10AG1 (Homo sapiens) (UniProt Q8NH19)
T16 sequence (whole entry): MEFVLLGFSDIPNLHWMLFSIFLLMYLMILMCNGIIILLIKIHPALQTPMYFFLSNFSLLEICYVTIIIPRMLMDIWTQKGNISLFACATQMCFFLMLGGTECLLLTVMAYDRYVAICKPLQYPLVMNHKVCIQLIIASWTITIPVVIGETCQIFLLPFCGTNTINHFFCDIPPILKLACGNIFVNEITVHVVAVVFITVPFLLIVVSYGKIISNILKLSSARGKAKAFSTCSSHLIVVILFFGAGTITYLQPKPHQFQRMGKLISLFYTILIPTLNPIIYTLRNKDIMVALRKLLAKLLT
Method in brief: as §1

[17] = biological target: T17, OR10C1 (Homo sapiens) (UniProt Q96KK4)
T17 sequence (whole entry): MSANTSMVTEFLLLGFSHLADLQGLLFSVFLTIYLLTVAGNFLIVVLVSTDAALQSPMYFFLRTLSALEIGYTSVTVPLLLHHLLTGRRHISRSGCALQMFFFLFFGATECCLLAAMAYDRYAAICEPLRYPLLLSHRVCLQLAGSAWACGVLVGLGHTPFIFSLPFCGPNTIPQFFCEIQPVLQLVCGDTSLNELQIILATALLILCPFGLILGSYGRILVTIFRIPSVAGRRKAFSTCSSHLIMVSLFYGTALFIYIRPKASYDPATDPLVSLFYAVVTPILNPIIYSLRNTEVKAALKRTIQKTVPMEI
Method in brief: as §1

[18] = biological target: T18, OR10D3 (Homo sapiens) (UniProt Q8NH80)
T18 sequence (whole entry): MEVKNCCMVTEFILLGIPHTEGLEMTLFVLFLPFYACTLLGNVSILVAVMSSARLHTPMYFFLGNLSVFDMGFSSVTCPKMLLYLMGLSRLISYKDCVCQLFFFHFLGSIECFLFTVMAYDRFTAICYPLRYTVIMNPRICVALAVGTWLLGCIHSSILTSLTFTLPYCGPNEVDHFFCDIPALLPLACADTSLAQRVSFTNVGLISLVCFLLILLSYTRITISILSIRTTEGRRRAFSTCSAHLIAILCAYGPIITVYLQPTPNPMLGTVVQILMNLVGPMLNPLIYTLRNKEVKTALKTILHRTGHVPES
Method in brief: as §1

Measured: odorant receptor agonist call

CC1=C(O)C(=O)OC1C (stereo not drawn)
inactive: all assays above
